Assay outcomes (PubChem BioAssay)
This is one part of a sample in which hits are shown more often than they occur.
T cruzi growth-1: T. cruzi intracellular proliferation inhibitors, primary screen, cell-based, beta-gal Tulahuen parasites, NIH3T3 host, luminescence. T. cruzi beta-gal in NIH3T3, GalScreen luminescence, 90 h. inhibition, % at 8.34 µM. 77,000 tested, 5.9% active. AID 624255, 2012;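 active = mean inhibition above about 93%, with at least 55% of replicates each passing it, limit read from the data, passing the limit was not always enough; inconclusive = only one of those two conditions holds; inactive = neither condition holds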
KDM4C inh: inhibitors of GASC-1 (KDM4C) histone demethylase, primary screen, biochemical, single concentration HTS; Lysine-specific demethylase 4C (Homo sapiens), Q9H3R0; inhibition, % at 12.5 µM; GST-KDM4C 2-372, H3K9me3 peptide, LANCE TR-FRET; 96,000 tested, 0.15% active;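 active = mean replicate inhibition above about 25%, with at least 55% of replicates also reaching it, limit read from the data, passing the limit was not always enough; inconclusive = only one of those two conditions met; inactive = neither condition met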
Target sequence (Q9H3R0 2-372 limits assumed): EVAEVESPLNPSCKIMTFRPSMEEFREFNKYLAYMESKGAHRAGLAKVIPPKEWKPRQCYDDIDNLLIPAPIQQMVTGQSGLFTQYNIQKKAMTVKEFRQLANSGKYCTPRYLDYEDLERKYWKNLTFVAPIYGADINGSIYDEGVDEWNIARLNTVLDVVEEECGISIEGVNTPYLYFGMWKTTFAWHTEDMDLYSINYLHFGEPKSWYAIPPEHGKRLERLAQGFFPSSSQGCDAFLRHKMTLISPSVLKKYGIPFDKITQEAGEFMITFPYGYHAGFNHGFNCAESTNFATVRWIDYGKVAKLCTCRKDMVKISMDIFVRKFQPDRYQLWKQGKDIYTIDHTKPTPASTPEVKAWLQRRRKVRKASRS
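Test system – GST-tagged GASC-1 (JMJD2C) catalytic fragment, aa 2-372 · Medium – HEPES buffer, pH 7.5, plus ascorbate · Reagent – H3K9me3 peptide with Fe(II)/2OG · Compound – one test concentration per compound · Timing – 30 min reaction, 60 min detection, RT · Technique – TR-FRET with Eu antibody and ULight streptavidin, EDTA stop · Read-out basis – inhibition from TR-FRET ratio decrease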
IDH1 mut inh: inhibitors of IDH1 R132H reductase, primary screen, biochemical, plate reader, single point. AID 624101, 2012. 70,000 tested, 0.18% active. Isocitrate dehydrogenase [NADP] cytoplasmic (Homo sapiens), O75874. inhibition, % at 10 µM. diaphorase/resazurin fluorescence, 60 min; in the data active = inhibition above about 34%; inconclusive = no clear call, values can overlap the other calls; inactive = below about 11%;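 also: 0% = DMSO and 100% = no enzyme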
Target sequence (O75874 whole entry R132H): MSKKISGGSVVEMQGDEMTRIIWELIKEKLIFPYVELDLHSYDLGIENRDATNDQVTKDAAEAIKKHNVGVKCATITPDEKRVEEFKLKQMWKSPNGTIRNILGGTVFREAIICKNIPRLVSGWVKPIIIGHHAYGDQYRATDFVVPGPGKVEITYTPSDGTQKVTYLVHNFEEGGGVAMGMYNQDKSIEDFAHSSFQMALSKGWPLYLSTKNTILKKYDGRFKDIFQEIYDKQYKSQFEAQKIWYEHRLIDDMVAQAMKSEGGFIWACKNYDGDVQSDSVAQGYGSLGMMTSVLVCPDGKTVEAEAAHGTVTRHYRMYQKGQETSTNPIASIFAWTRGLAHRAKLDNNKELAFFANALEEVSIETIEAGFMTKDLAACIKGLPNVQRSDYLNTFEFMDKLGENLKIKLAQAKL
T cruzi growth-2: T. cruzi intracellular proliferation inhibitors, confirmation, cell-based, NIH3T3 host, beta-gal parasite, luminescence, cherry-pick. shares compounds with T cruzi growth-1. T. cruzi beta-gal in NIH3T3, GalScreen luminescence, 90 h. inhibition, % at 8.35 µM. 5,600 tested, 72% active;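 active = mean replicate inhibition above about 95% and at least 55% of replicates individually reaching it, limit read from the data; inconclusive = only one of the two criteria is met; inactive = neither criterion is met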
T cruzi growth-3: inhibitors of intracellular T. cruzi replication, confirmation, NIH3T3 host cells, beta-gal parasites, cherry-pick, set 2 | 5,600 tested, 21% active | AID 651740, 2012 | inhibition, % at 2.09 µM | shares compounds with T cruzi growth-1 | T. cruzi beta-gal in NIH3T3, GalScreen luminescence, 90 h;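 active = mean inhibition above about 95%, with at least 55% of replicates also reaching it, limit read from the data; inconclusive = meets just one of the two conditions; inactive = meets neither condition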;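 also: plate controls were neutral control median for no effect and positive control median for full effect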
3T3 cytotox: cytotoxicity in mouse NIH/3T3 fibroblasts, confirmation, cytotoxicity control for T. cruzi proliferation inhibitor project, cell-based, cherry-pick, single point. NIH/3T3 viability, CellTiter-Glo ATP luminescence, 90 h. cytotoxicity (signal decrease), % at 8.35 µM. shares compounds with T cruzi growth-1. 5,600 tested, 14% active;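 active = mean signal decrease across replicates above about 35% based on untreated-well scatter, with enough replicates individually passing, limit read from the data; inconclusive = no rule stated though some were filed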;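 also: 0% = median of neutral control wells and 100% = median of positive control wells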
NIH3T3 tox 2: NIH/3T3 fibroblast cytotoxicity, confirmation, cytotoxicity control, cell-based, cherry-pick, single point, set 2. NIH/3T3 viability, CellTiter-Glo ATP luminescence, 90 h. inhibition, % at 24.9 µM. 5,600 tested, 56% active. AID 651744, 2012. shares compounds with T cruzi growth-1;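 active = mean loss of cell viability signal at or above a set limit, and enough replicates individually reaching it; inconclusive = meets only the mean limit or only the replicate share; inactive = meets neither condition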;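 also: 0% = median of neutral control wells and 100% = median of positive control wells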
* marks the source's active call; other numbers are inactive results; ? = inconclusive; nt = not tested or not shown; + = active, no number.

SMILES	T cruzi growth-1	KDM4C inh	IDH1 mut inh	T cruzi growth-2	T cruzi growth-3	3T3 cytotox	NIH3T3 tox 2
C[C@H]1CN([C@@H](C)CO)S(=O)(=O)c2ccc(C3=CCCCC3)cc2O[C@@H]1CN(C)Cc1cccnc1	nt	3.3	nt	nt	nt	nt	nt
O=C(C1CCCC1)N1C[C@H]2[C@@H](c3ccccc31)[C@H](CO)N2C(=O)c1ccccc1F	100.4*	4.1	nt	90.4	37.8	5.9	?
O=C(CSc1ncccn1)Nc1cc(Cl)cc(Cl)c1	nt	nt	0.1	nt	nt	nt	nt
C[C@@H]1CN([C@H](C)CO)C(=O)c2cccc(NS(=O)(=O)c3ccc(Cl)cc3)c2O[C@H]1CN(C)Cc1ccc(Oc2ccccc2)cc1	?	3.0	-1.1	109.6*	64.2	-12.2	24.4
O=C(C[C@@H]1C[C@H]2c3cc(NC(=O)CC4CC4)ccc3O[C@H]2[C@@H](CO)O1)NCc1cccnc1	29.2	-4.2	0.1	nt	nt	nt	nt
Cn1c(SCC(=O)Nc2ccc(Oc3ccccc3)cc2)nnc1-c1ccccn1	nt	nt	0.0	nt	nt	nt	nt
COC(=O)[C@@H]1[C@@H](CO)[C@@H]2Cn3c(ccc(C4=CCCCC4)c3=O)[C@@H]2N1CCC(F)(F)F	17.5	4.1	nt	nt	nt	nt	nt
CC(=O)c1cccc(NC(=S)NCCn2cc(Cl)cn2)c1	nt	nt	0.5	nt	nt	nt	nt
C[C@@H]1CCCCO[C@H](CN(C)S(=O)(=O)c2ccc(Cl)cc2)[C@H](C)CN([C@@H](C)CO)C(=O)c2cc(NC(=O)CCC(F)(F)F)ccc2O1	72.4	0.0	1.3	nt	nt	nt	nt
COc1ccc(C(C)=O)cc1CSc1nc2cc(C)c(C)cc2[nH]1	nt	nt	-1.4	nt	nt	nt	nt
C[C@H](CO)N1C[C@H](C)[C@H](CN(C)Cc2ccc(C(F)(F)F)cc2)Oc2c(NC(=O)Nc3cccc4ccccc34)cccc2C1=O	111.0*	-3.0	nt	102.8*	73.4	33.7	29.9*
C[C@@H]1CN([C@H](C)CO)S(=O)(=O)c2ccc(C#Cc3ccncc3)cc2O[C@@H]1CN(C)C(=O)Nc1ccc2c(c1)OCO2	25.0	3.9	nt	nt	nt	nt	nt
COc1ccc(Cl)cc1C(=O)N(Cc1nc(-c2ccc(C)cc2)no1)C(C)C	nt	nt	0.4	nt	nt	nt	nt
CC(C)CC#Cc1ccc2c(c1)O[C@@H](CN(C)S(=O)(=O)c1ccc(F)cc1)[C@@H](C)CN([C@H](C)CO)S2(=O)=O	nt	-0.3	0.2	nt	nt	nt	nt
O=S(=O)(c1ccccc1)N1CCCCN2[C@H](CO)[C@@H](c3ccc(C#Cc4ccccc4)cc3)[C@@H]2C1	82.9	nt	nt	nt	nt	nt	nt
CN1C(=O)c2cc(NS(=O)(=O)c3ccc(Cl)cc3)ccc2OC[C@@H]2O[C@@H](CC(=O)N3CCc4ccccc4C3)CC[C@@H]21	64.4	-0.6	nt	nt	nt	nt	nt
C[C@H](CO)N1C[C@H](C)[C@H](CN(C)Cc2ccc(C(F)(F)F)cc2)Oc2c(NC(=O)Nc3ccccc3)cccc2C1=O	13.8	1.5	2.1	nt	nt	nt	nt
O=C(C[C@@H]1CC[C@H]2[C@@H](COC[C@H](O)CN2C(=O)Nc2cccc(F)c2)O1)NCc1ccccc1F	-6.9	-0.6	nt	nt	nt	nt	nt
COc1ccccc1NC(=O)N1CC[C@H]2[C@@H]1c1cc(-c3ccc(F)cc3)ccc1N(C)[C@H]2CO	100.8*	0.7	nt	106.1*	?	8.7	28.5*
C[C@@H]1CN([C@@H](C)CO)S(=O)(=O)c2ccc(C#Cc3cccnc3)cc2O[C@H]1CN(C)C(=O)Nc1ccc2c(c1)OCO2	94.1	-1.4	2.0	nt	nt	nt	nt
N#C[C@H]1[C@@H](c2ccc(/C=C/c3ccccc3)cc2)[C@@H](CO)N1C(=O)C1CCCCC1	97.9*	-1.4	nt	96.3*	?	14.9	90.2*
C[C@H](CO)N1C[C@H](C)[C@@H](CN(C)S(=O)(=O)c2ccc(Cl)cc2)OCCCC[C@H](C)Oc2ccc(NS(=O)(=O)c3cccs3)cc2C1=O	84.3	1.2	nt	nt	nt	nt	nt
C[C@@H]1CN([C@H](C)CO)C(=O)c2cc(N(C)C)ccc2O[C@@H](C)CCCCO[C@@H]1CN(C)C(=O)C1CCCCC1	69.5	2.0	-2.9	nt	nt	nt	nt
Cc1cccc(-c2ccc([C@H]3[C@H]4CN(Cc5cncnc5)CCCCN4[C@H]3CO)cc2)c1	68.5	1.7	nt	nt	nt	nt	nt
CC(C)NC(=O)Nc1ccc2c(c1)C(=O)N([C@H](C)CO)C[C@@H](C)[C@H](CN(C)C(=O)NC1CCCCC1)OCCCC[C@@H](C)O2	96.5*	-1.8	nt	92.8	40.7	5.0	6.5
SMILES	T cruzi growth-1	KDM4C inh	IDH1 mut inh	T cruzi growth-2	T cruzi growth-3	3T3 cytotox	NIH3T3 tox 2
CO[C@H]1CN(C)C(=O)c2cc(NC(=O)c3cccc(F)c3)ccc2OC[C@@H](C)N(C(C)=O)C[C@@H]1C	9.3	0.9	0.3	nt	nt	nt	nt
CC(C)CC#Cc1ccc2c(c1)O[C@@H](CN(C)Cc1cccnc1)[C@@H](C)CN([C@H](C)CO)S2(=O)=O	65.1	-0.7	9.9	nt	nt	nt	nt
CC1CCc2c(sc3nc(SCC(=O)NCC4CCCO4)n(-c4ccccc4)c(=O)c23)C1 (configuration not stated)	nt	nt	0.2	nt	nt	nt	nt
C[C@H](CO)N1C[C@H](C)[C@H](CN(C)Cc2ccc(Oc3ccccc3)cc2)Oc2ccc(NC(=O)Cc3ccccc3)cc2C1=O	?	0.6	0.0	90.3	41.4	26.9	101.7*
COc1ccccc1N(CC(=O)Nc1ccc(I)cc1C)S(C)(=O)=O	nt	nt	0.2	nt	nt	nt	nt
Cn1c(SCC(=O)c2ccc([N+](=O)[O-])cc2)nnc1-c1cccs1	nt	nt	0.3	nt	nt	nt	nt
C[C@@H]1CN([C@H](C)CO)C(=O)c2cccc(NC(=O)C3CC3)c2O[C@H]1CN(C)Cc1ccc(C(=O)Nc2ccccc2N)cc1	101.8*	2.4	nt	109.8*	93.3	5.6	29.9*
COCCN(C[C@@H]1[C@@H](c2ccccc2)[C@H](CO)N1C(C)=O)C(=O)c1ccccc1	10.8	-4.2	nt	nt	nt	nt	nt
CN(Cc1nc(-c2cccc([N+](=O)[O-])c2)no1)S(=O)(=O)c1ccccc1	nt	nt	0.1	nt	nt	nt	nt
COc1ccc(NC(=O)Nc2ccc3c(c2)C(=O)N([C@@H](C)CO)C[C@H](C)[C@@H](CN(C)C(=O)C2CCCCC2)OCCCC[C@@H](C)O3)cc1	95.2*	0.4	0.4	103.9*	4.6	0.5	-28.3
O=C(O)CCNS(=O)(=O)c1cccc(F)c1	nt	nt	0.2	nt	nt	nt	nt
C[C@@H]1CN([C@@H](C)CO)S(=O)(=O)c2ccc(C#CCN(C)C)cc2O[C@H]1CN(C)Cc1ccc2c(c1)OCO2	111.3*	0.6	0.1	102.3*	93.9	44.8*	104.1*
